The record followed here is paper PMC3698760 (Journal of the American Heart Association: Cardiovascular …, 2013).

One data set has as its target ABCA1 (Homo sapiens, UniProt O95477). The data set is described as follows: Probucol-inhibitable, ABCA1-specific cholesterol efflux in A172 cells. The data set is classed as cell-based. Particulars: probucol 10 μmol/L. A digest of the protocol:
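A172 glioblastoma cells, labelled with ³H-cholesterol, were held in serum-free 0.2% BSA medium with 5 μmol/L T0901317 and 5 μmol/L 9-cis-retinoic acid. Cells were exposed for 4 h to 20 μg/mL acceptor, with or without 10 μmol/L probucol. ABCA1-dependent efflux was taken as the probucol-inhibitable fraction.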

The next data set is described as follows: Circular dichroism. Particulars: CD spectra in water, 200 to 260 nm. It counts as physicochemical. A digest of the protocol: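 Spectra of peptides and human apoA-I (17.8 to 178 μmol/L) recorded at 25°C in a thermostatted quartz cell with 0.1 mm path length, scanning 200–260 nm. Results expressed as mean residue ellipticity (deg cm² dmol⁻¹).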
A general note: Circular dichroism is widely used to follow secondary structure.

Data set [1] concerns apoE−/− mice fed a high‐fat diet. The experiment in a line: Aortic atherosclerotic lesion formation, 16-week treatment. The data set is classed as in vivo. Particulars: scrambled FAMP i.p. 3 times per week, 16 weeks; Oil Red O; mean±SD. A digest of the protocol: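 Male apoE−/− mice, bought at six weeks, fed a high-fat diet (0.5% cholesterol, 10% fat) and dosed i.p. 3 times per week for 16 weeks: test peptide at 10 or 50 mg/kg per day, or scrambled peptide. Whole aortas were then stained with Oil Red O. Lesion area was scored by image analysis as percentage of aorta from ascending aorta to abdominal bifurcation.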

Data set [2] deals with apoE‐deficient mice. The data set is described as follows: Plasma lipid profiles by enzymatic assay, 16-week treatment. It counts as in vivo. Particulars: scrambled peptides i.p. 16 weeks, n=7; high-fat-fed apoE-deficient mice; mean±SD. In a few lines: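 Overnight-fasting plasma taken after 16 weeks from 19 of 23 high-fat-fed apoE−/− mice. Dosing was i.p. 3 times weekly with scrambled peptide or test peptide at 10 or 50 mg/kg per day. Total cholesterol, triglyceride and HDL cholesterol were measured by enzymatic assay; mean±SD.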

The test system of data set [3] is apoE‐deficient mice. The experiment in a line: Plasma lipoprotein profiles analyzed by HPLC, 16-week treatment. The data set is classed as in vivo. Particulars: scrambled peptides i.p. 16 weeks, n=7, mean±SD. In a few lines:
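Plasma from apoE−/− mice after 16-week i.p. dosing (3 times weekly) was separated by HPLC into 20 particle-size subfractions. Each subfraction was assayed enzymatically for total cholesterol, free cholesterol, triglycerides and phospholipids; mean±SD.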

The next data set deals with A172 human glioblastoma. The experiment in a line: Cellular cholesterol efflux in A172 human cells. It counts as cell-based. Particulars: 4 hours. In a few lines:
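A172 human glioblastoma cells were grown in DMEM with 10% FBS and antibiotics, then labelled with ³H‑cholesterol. Efflux ran in serum‑free medium with 0.2% BSA, 5 μmol/L T0901317 and 5 μmol/L 9‑cis‑retinoic acid, with or without 10 μmol/L probucol. Acceptor was human apoA‑I or test peptide at 20 μg/mL, or a molar dose series, for 4 h. n=4–5; mean±SD.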

The subject of data set [4] is monocyte‐derived macrophages from an ABCA1‐deficient Tangier disease patient. It counts as cell-based, human. Particulars: 20 μg/mL, 4 hours, n=4. A digest of the protocol:
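Peripheral blood monocyte‑derived macrophages came from a healthy volunteer and a Tangier disease patient, with ethics approval and written consent. Cells were isolated by Lymphoprep density separation and labelled with ³H‑cholesterol. Efflux was run in serum‑free 0.2% BSA medium with or without 20 μg/mL human apoA‑I or test peptide for 4 h. n=4; mean±SD.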

Chain of ABCA1 (O95477 whole entry): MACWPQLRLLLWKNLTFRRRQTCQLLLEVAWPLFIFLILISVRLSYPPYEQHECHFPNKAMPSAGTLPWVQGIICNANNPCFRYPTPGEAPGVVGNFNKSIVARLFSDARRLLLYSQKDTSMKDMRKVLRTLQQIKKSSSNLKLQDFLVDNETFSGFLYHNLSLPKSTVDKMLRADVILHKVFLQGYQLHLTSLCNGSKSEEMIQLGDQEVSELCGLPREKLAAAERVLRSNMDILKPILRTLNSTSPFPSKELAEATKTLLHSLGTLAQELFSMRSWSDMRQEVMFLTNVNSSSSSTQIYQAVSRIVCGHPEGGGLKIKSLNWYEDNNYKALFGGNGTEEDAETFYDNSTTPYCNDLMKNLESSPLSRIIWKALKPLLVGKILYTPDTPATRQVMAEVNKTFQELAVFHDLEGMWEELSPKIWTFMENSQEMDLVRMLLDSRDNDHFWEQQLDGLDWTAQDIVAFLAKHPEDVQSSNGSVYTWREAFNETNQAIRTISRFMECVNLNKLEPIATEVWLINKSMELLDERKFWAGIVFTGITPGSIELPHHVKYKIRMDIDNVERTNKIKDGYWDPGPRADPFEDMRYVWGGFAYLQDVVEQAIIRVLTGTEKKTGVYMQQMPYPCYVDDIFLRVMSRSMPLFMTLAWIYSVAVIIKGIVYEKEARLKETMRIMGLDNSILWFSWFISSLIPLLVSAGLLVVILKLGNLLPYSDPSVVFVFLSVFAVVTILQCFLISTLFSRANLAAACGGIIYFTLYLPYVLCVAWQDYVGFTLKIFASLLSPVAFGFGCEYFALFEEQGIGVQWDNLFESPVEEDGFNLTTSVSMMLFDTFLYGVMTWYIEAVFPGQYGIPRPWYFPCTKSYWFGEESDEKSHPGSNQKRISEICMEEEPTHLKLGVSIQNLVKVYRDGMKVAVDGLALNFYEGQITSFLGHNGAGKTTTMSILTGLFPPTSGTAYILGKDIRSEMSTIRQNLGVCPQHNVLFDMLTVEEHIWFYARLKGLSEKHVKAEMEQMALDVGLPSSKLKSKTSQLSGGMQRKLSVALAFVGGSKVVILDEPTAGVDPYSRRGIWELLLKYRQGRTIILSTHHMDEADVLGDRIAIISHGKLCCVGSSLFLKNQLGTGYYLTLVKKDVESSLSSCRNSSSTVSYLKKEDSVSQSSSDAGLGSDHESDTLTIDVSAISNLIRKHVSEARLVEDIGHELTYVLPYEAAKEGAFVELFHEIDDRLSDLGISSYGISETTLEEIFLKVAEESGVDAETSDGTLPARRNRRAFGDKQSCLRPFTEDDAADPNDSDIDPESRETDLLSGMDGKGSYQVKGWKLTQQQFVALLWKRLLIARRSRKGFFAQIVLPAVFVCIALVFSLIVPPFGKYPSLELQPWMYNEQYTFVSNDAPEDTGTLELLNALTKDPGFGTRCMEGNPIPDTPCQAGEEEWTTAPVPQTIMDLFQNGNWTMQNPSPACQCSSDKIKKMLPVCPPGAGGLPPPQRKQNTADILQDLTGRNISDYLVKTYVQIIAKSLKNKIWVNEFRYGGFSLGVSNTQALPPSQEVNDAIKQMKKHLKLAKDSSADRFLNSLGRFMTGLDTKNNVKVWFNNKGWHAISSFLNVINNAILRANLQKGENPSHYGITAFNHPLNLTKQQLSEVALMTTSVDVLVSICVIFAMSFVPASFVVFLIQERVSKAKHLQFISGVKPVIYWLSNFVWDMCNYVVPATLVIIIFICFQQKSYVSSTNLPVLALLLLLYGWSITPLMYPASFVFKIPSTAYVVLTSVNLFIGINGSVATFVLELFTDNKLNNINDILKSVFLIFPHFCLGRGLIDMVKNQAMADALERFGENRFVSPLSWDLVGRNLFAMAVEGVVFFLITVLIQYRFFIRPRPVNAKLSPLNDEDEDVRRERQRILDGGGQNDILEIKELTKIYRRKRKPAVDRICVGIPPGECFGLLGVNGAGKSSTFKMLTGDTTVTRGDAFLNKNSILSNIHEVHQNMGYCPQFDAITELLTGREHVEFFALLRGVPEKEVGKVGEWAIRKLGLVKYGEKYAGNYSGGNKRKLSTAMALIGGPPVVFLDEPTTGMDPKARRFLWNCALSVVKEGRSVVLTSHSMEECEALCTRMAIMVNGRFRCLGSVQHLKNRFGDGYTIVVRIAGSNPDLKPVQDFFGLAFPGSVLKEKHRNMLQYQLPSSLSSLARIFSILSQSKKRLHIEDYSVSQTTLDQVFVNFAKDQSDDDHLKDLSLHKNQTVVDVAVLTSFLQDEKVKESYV

Regarding “Ac-DWFKAFYDKVAEKFKEAF-NH2 [L‐4F, reference compound]”, the “percentage of probucol‐inhibitable, ABCA1‐specific cholesterol efflux” value at ABCA1 is “much more unspecific cholesterol efflux compared with FAMP5”.

In the case of H-ALEHLFTLSEKALKALEDLLKKLL-OH [FAMP2], the “α‐helical conformation (CD spectra)” value in the data set “Circular dichroism” was “formed strong α‐helical conformations”.

For the substance “H-ATEFLHLLLLKLLKKKEDELLAYA-OH [Scrambled FAMP, reference compound]”, the “relative surface area of aortic plaque lesions” value in data set [1] is 31.3±8.9%. In addition, in the data set with apoE‐deficient mice [2], the “HDL Cholesterol” value was 12.6 ± 4.8 mg/dL, the “Total Cholesterol” value was determined as 1373.9 ± 499.2 mg/dL and the Triglyceride amounted to 119.9 ± 21.7 mg/dL. Moreover, in the data set on apoE‐deficient mice [3], the “Cholesterol, CM (>80 nm)” value was 106.2 ± 47.8 mg/dL; the “Cholesterol, HDL (8 to 16 nm)” value was 23.0 ± 4.5 mg/dL; the “Cholesterol, HDL Subfractions Intermediate Particles” value came out at 12.0 ± 3.4 mg/dL; the “Cholesterol, HDL Subfractions Large Particles” value was 7.2 ± 1.5 mg/dL. Also, in the data set on apoE‐deficient mice [3], the “Cholesterol, HDL Subfractions Small Particles” value turned out to be 3.8 ± 0.5 mg/dL; the “Cholesterol, LDL (16 to 30 nm)” value turned out to be 165.3 ± 25.4 mg/dL; the “Cholesterol, VLDL (30 to 80 nm)” value worked out at 423.7 ± 96.1 mg/dL; the “Free cholesterol, CM (>80 nm)” value turned out to be 44.9 ± 20.5 mg/dL. Besides, in the data set with apoE‐deficient mice [3], the “Free cholesterol, HDL (8 to 16 nm)” value stood at 12.5 ± 1.4 mg/dL; the “Free cholesterol, HDL Subfractions Intermediate Particles” value was determined as 5.1 ± 0.5 mg/dL; the “Free cholesterol, HDL Subfractions Large Particles” value stood at 5.7 ± 1.1 mg/dL; the “Free cholesterol, HDL Subfractions Small Particles” value was 1.7 ± 0.2 mg/dL. In the data set on apoE‐deficient mice [3], the “Free cholesterol, LDL (16 to 30 nm)” value amounted to 80.9 ± 10.1 mg/dL; the “Free cholesterol, VLDL (30 to 80 nm)” value was determined as 179.8 ± 35.9 mg/dL; the “Phospholipids, CM (>80 nm)” value came to 53.0 ± 22.3 mg/dL; the “Phospholipids, HDL (8 to 16 nm)” value worked out at 45.5 ± 10.3 mg/dL. In the data set with apoE‐deficient mice [3], the “Phospholipids, HDL Subfractions Intermediate Particles” value was 28.1 ± 7.4 mg/dL; the “Phospholipids, HDL Subfractions Large Particles” value is 12.4 ± 3.3 mg/dL; the “Phospholipids, HDL Subfractions Small Particles” value turned out to be 5.0 ± 1.7 mg/dL; the “Phospholipids, LDL (16 to 30 nm)” value came to 133.6 ± 20.5 mg/dL. In the data set with apoE‐deficient mice [3], the “Phospholipids, VLDL (30 to 80 nm)” value turned out to be 228.2 ± 40.0 mg/dL; the “Triglyceride, CM (>80 nm)” value stood at 13.9 ± 7.5 mg/dL; the “Triglyceride, HDL (8 to 16 nm)” value came to 3.3 ± 0.8 mg/dL; the “Triglyceride, HDL Subfractions Intermediate Particles” value turned out to be 1.5 ± 0.5 mg/dL. In the data set on apoE‐deficient mice [3], the “Triglyceride, HDL Subfractions Large Particles” value is 0.6 ± 0.2 mg/dL; the “Triglyceride, HDL Subfractions Small Particles” value turned out to be 1.1 ± 0.3 mg/dL; the “Triglyceride, LDL (16 to 30 nm)” value was determined as 12.3 ± 4.2 mg/dL; the “Triglyceride, VLDL (30 to 80 nm)” value came out at 33.8 ± 7.7 mg/dL.

H-ATEHLSTLSEKAKPALEDLLKKLL-OH [FAMP4]: in “Circular dichroism”, the “α‐helical conformation (CD spectra)” value is reported as “but not FAMP4, formed strong α‐helical conformations”.

As for “human apoA‐I: Human apoA‐I purchased from Calbiochem, 243–amino acid major HDL protein”, the “concentration adequate for a saturating effect on cholesterol efflux” value in the data set with A172 human glioblastoma (A172 cells) came to 20 µg/mL. The “effect of ABCA1 inactivation (probucol) on peptide-mediated cholesterol efflux” value in the data set with A172 human glioblastoma (probucol 10 μmol/L, 20 μg/mL) is on record as “drastically inhibited”. In data set [4], the “cholesterol efflux in Tangier disease macrophages vs healthy subject” value is reported as “suppressed”.
